Measurements taken from ChEMBL document CHEMBL4229485, “The design, synthesis, and evaluation of organic dithienopyrrole-based D-π-A dyes for use as sensitizers in photodynamic therapy” (Bioorg Med Chem Lett, 2018).
Activity calls are given as the source filed them. The calls are words filed in the database; no cut-off is given here.

What was measured:
HeLa [1] = experiment: Phototoxicity in human HeLa cells assessed as reduction in cell viability preincubated for 1 hr followed by LED light irradiation for 15 mins measured after 48 hrs by MTT assay; assay type: functional, cell-based; settings: light or radiation study
Procedure, shortened: (§1)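 HeLa cells were treated with the sensitizer and photo-irradiated. IC50 is the sensitizer concentration that reduced viability by 50%, read from semi-logarithmic dose-response plots.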

[2] = Dark toxicity in human HeLa cells assessed as reduction in cell viability after 48 hrs by MTT assay; assay type: cell-based
[3] = Induction of oxidative damage to human serum albumin assessed as oxidation of tryptophan residue at 10 uM after 15 to 45 mins by fluorescence assay; assay type: functional
Procedure, shortened: (§2)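 Sensitizer (10 µM) and HSA (20 µM) in PBS were irradiated with white LED light (420–750 nm, 8.0 ± 0.5 mW/cm2). Photo-oxidation of HSA's single tryptophan was followed as the loss of its intrinsic fluorescence at around 350 nm.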

[4] = Dark toxicity in HEK293 cells assessed as reduction in cell viability measured after 48 hrs by MTT assay; assay type: cell-based; settings: human
HEK293 = experiment: Phototoxicity in HEK293 cells assessed as reduction in cell viability preincubated for 1 hr followed by LED light irradiation for 15 mins measured after 48 hrs by MTT assay; assay type: functional, cell-based; settings: Homo sapiens, HEK293, light or radiation study
[5] = Dark toxicity in HEK293 cells assessed as inhibition of cell viability at 10 uM measured after 48 hrs by MTT assay relative to control; assay type: cell-based; settings: human, read-out: INH
HeLa [6] = experiment: Phototoxicity in human HeLa cells assessed as reduction in cell viability preincubated for 1 hr followed by LED light irradiation for 60 mins measured after 48 hrs by MTT assay; assay type: functional, cell-based; settings: light or radiation study; procedure, shortened: as §1
[7] = Induction of oxidative damage to human serum albumin assessed as oxidation of tryptophan residue at 10 uM after 15 to 45 mins in presence of ROS quencher L-ascorbic acid by fluorescence assay; assay type: functional; procedure, shortened: as §2
[8] = Drug uptake in cytoplasm of human HeLa cells at 10 uM after 1 hr by Hoechst 33342 staining based confocal microscopic method; assay type: ADME, subcellular
[9] = Drug uptake in nucleus of human HeLa cells at 10 uM after 1 hr by Hoechst 33342 staining based confocal microscopic method; assay type: ADME, subcellular

Compound | IC50 (HeLa [1]) [µM] | IC50 [2] [µM] | Activity [3] | further results
COc1ccc(-c2cc3c(s2)c2sc(-c4ccc(/C=C5\SC(=S)N(CC(=O)O)C5=O)s4)cc2n3C(C)(C)C)cc1 | 5.7 | 63.9 | inactive | –
CC(C)(C)n1c2cc(-c3ccc(N(c4ccccc4)c4ccccc4)cc3)sc2c2sc(-c3ccc(C=O)s3)cc21 | 45 | 67 | inactive | –
CN(C)c1ccc(-c2cc3c(s2)c2sc(-c4ccc(/C=C5\SC(=S)N(CC(=O)O)C5=O)s4)cc2n3C(C)(C)C)cc1 | 12.1 | > 100 | inactive | –
CC(C)(C)n1c2cc(-c3ccc(N(c4ccccc4)c4ccccc4)cc3)sc2c2sc(-c3ccc(/C=C4\SC(=S)N(CC(=O)O)C4=O)s3)cc21 | 17.1 | 60.2 | inactive | –
COc1ccc(-c2cc3c(s2)c2sc(-c4ccc(C=O)s4)cc2n3C(C)(C)C)cc1 | 3.8 | 68.6 | inactive | –
CN(C)c1ccc(-c2cc3c(s2)c2sc(-c4ccc(/C=C(\C#N)C(=O)O)s4)cc2n3C(C)(C)C)cc1 | 0.6 | 15.5 | Active | –
N#C/C(=C\c1ccc(-c2ccc(-c3ccc(N(c4ccccc4)c4ccccc4)cc3)s2)s1)C(=O)O | 0.21 | 21.9 | – | IC50 at 48 h [4]: > 10 µM; IC50 (HEK293): 160 nM; cytotoxicity at 48 h, 10 µM [5]: 32%
COc1ccc(-c2cc3c(s2)c2sc(-c4ccc(/C=C(\C#N)C(N)=O)s4)cc2n3C(C)(C)C)cc1 | 0.56 | 15.7 | Active | –
CC(C)(C)n1c2cc(-c3ccc(N(c4ccccc4)c4ccccc4)cc3)sc2c2sc(-c3ccc(/C=C(\C#N)C(N)=O)s3)cc21 | > 100 | > 100 | inactive | –
COc1ccc(-c2cc3c(s2)c2sc(-c4ccc(/C=C5\C(=O)N(CCO)C(=O)C(C#N)=C5C)s4)cc2n3C(C)(C)C)cc1 | 15.9 | 60 | – | –
CC(C)(C)n1c2cc(-c3ccc(N(c4ccccc4)c4ccccc4)cc3)sc2c2sc(-c3ccc(/C=C(\C#N)C(=O)O)s3)cc21 | > 100 | > 100 | inactive | –
CCCCN1C(=O)C(=C/C=C/C=C2\Oc3ccccc3N2CCCS(=O)(=O)O)C(=O)N(CCCC)C1=S | 16 | > 100 | – | –
COc1ccc(-c2cc3c(s2)c2sc(-c4ccc(/C=C(\C#N)C(=O)O)s4)cc2n3C(C)(C)C)cc1 | 0.19 | 43.4 | Active | IC50 (HeLa [6]): 63 nM; Activity [7]: Active; Drug uptake [8]: Active; IC50 at 48 h [4]: > 10 µM; Drug uptake [9]: Active; IC50 (HEK293): 43 nM; cytotoxicity at 48 h, 10 µM [5]: 7%
CN(C)c1ccc(-c2cc3c(s2)c2sc(-c4ccc(C=O)s4)cc2n3C(C)(C)C)cc1 | 2.5 | > 10 | inactive | –
CN(C)c1ccc(-c2cc3c(s2)c2sc(-c4ccc(/C=C(\C#N)C(N)=O)s4)cc2n3C(C)(C)C)cc1 | 5 | 54 | inactive | –
C=CC1=C(C)c2cc3[nH]c(cc4nc(cc5[nH]c(cc1n2)c(C)c5C=C)C(C)=C4CCC(=O)O)c(CCC(=O)O)c3C | 0.75 | 12.5 | – | –
